Results on seven compounds are retold here after ChEMBL document CHEMBL1208661, “Synthesis, characterization, in vitro and molecular docking studies of new 2,5-dichloro thienyl substituted thiazole derivatives for antimicrobial properties” (2010).

≈ marks a conversion by molar mass, not a printed value. Calls of active or inactive are those of the source.

In assay [1] the test system is Aspergillus flavus. In words: Antifungal activity against Aspergillus flavus NCIM 524 after 3 to 4 days by serial plate dilution method. It is filed as functional. Put shortly: (§1)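 Sabouraud agar was used (peptone, D-glucose and agar in water, pH 5.7). Plates were lawned with a saline spore suspension and dried at 37 °C for 1 h. Wells were punched in the agar and filled with compound in DMSO, with a DMSO solvent control. Plates were run in triplicate at 37 °C for 3–4 days.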

In assay [2] the test system is Aspergillus fumigatus. Nature of the assay: Antifungal activity against Aspergillus fumigatus NCIM 902 after 3 to 4 days by serial plate dilution method. It is filed as functional. In short, it runs like this: as §1
Assay [3] relates to Talaromyces marneffei. Nature of the assay: Antifungal activity against recultured Penicillium marneffei after 3 to 4 days by serial plate dilution method. It is filed as functional. In short, it runs like this:
as §1

Assay [4] concerns Trichophyton mentagrophytes. In words: Antifungal activity against recultured Trichophyton mentagrophytes after 3 to 4 days by serial plate dilution method. It is filed as functional. Put shortly:
as §1

The test system of the next assay is Escherichia coli. In words: Antibacterial activity against Escherichia coli after 24 hrs by disc diffusion method. It is filed as functional. Put shortly:
(§2)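 Paper discs (6.25 mm, Whatman No. 1) were dry-heat sterilized at 140 °C for 1 h. Test compounds were made up at different concentrations in dimethylformamide and loaded onto batches of 100 discs, using 1 ml holding 100 times the per-disc amount. Discs were placed in triplicate on nutrient agar seeded with fresh bacteria.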
Background: In agar diffusion tests the substance spreads into inoculated agar from a disc or well.

The test system of another assay is Staphylococcus aureus. Nature of the assay: Antibacterial activity against Staphylococcus aureus Smith after 24 hrs by disc diffusion method. It is filed as functional. Put shortly:
as §2

The next assay deals with Pseudomonas aeruginosa. Nature of the assay: Antibacterial activity against Pseudomonas aeruginosa after 24 hrs by disc diffusion method. It is filed as functional. Put shortly:
as §2

Another assay relates to Klebsiella pneumoniae. In words: Antibacterial activity against Klebsiella pneumoniae after 24 hrs by disc diffusion method. Format: functional. In short, it runs like this:
as §2

For assay [5], the system named is Aspergillus flavus. Nature of the assay: Antifungal activity against Aspergillus flavus NCIM 524 at 10 ug/ml after 3 to 4 days by serial plate dilution method. It is filed as functional, organism-based. Put shortly: as §1
Assay [6] concerns Aspergillus fumigatus. In words: Antifungal activity against Aspergillus fumigatus NCIM 902 at 10 ug/ml after 3 to 4 days by serial plate dilution method. Format: functional, organism-based. In short, it runs like this: as §1
Assay [7] has as its system Talaromyces marneffei. In words: Antifungal activity against recultured Penicillium marneffei at 10 ug/ml after 3 to 4 days by serial plate dilution method. It is filed as functional, organism-based. Put shortly: as §1
The subject of assay [8] is Trichophyton mentagrophytes. Nature of the assay: Antifungal activity against recultured Trichophyton mentagrophytes at 10 ug/ml after 3 to 4 days by serial plate dilution method. It is filed as functional, organism-based. In short, it runs like this: as §1

As to `Clc1cc(-c2csc(-c3cccc4cccnc34)n2)c(Cl)s1`, the MIC in the assay on Aspergillus flavus [1] is 6.25 µg/mL (≈ 17.2 µM); against Aspergillus fumigatus [2] it was 12.5 µg/mL (≈ 34.4 µM); against Talaromyces marneffei [3], 6.25 µg/mL (≈ 17.2 µM); in assay [4] it was 6.25 µg/mL (≈ 17.2 µM); with Escherichia coli it was 12.5 µg/mL (≈ 34.4 µM); in the assay with Staphylococcus aureus it was 6.25 µg/mL (≈ 17.2 µM). For the same compound, the figures for the MIC in the assay on Pseudomonas aeruginosa and with Klebsiella pneumoniae were 12.5 µg/mL (≈ 34.4 µM) and 6.25 µg/mL (≈ 17.2 µM), respectively.

Consider `C[C@@H]1[C@H](O)[C@@H](C)/C=C/C=C/C=C/C=C/C=C/C=C/C=C/[C@H](O[C@@H]2O[C@H](C)[C@@H](O)[C@H](N)[C@@H]2O)C[C@@H]2O[C@](O)(C[C@@H](O)C[C@@H](O)[C@H](O)CC[C@@H](O)C[C@@H](O)CC(=O)O[C@H]1C)C[C@H](O)[C@H]2C(=O)O` [AMPHOTERICIN B], for which the MIC (against Aspergillus flavus [1]; against Aspergillus fumigatus [2]; against Talaromyces marneffei [3]; in assay [4]) was under 6.25 µg/mL throughout.

Turning to `Clc1cc(-c2csc(-c3cccnc3)n2)c(Cl)s1`, the MIC entry (with Escherichia coli; with Klebsiella pneumoniae; in the assay on Aspergillus flavus [5]; in the assay on Aspergillus fumigatus [6]; in the assay on Talaromyces marneffei [7]; in [8]) was “inactive” each time. For the same compound, the MIC against Staphylococcus aureus and in the assay on Pseudomonas aeruginosa was 100 µg/mL (≈ 319 µM) in each case.

Take `Fc1ccccc1-c1nc(-c2cc(Cl)sc2Cl)cs1`: the MIC entry in the assay on Escherichia coli, in the assay with Pseudomonas aeruginosa, with Klebsiella pneumoniae, in the assay with Aspergillus flavus [5], with Aspergillus fumigatus [6] and in the assay with Talaromyces marneffei [7] was “inactive” in each case. The MIC entry in [8] was “inactive”. It took 100 µg/mL (≈ 303 µM) to inhibit growth in the assay on Staphylococcus aureus (MIC).

For `Nc1nc(-c2cc(Cl)sc2Cl)cs1`, the MIC in the assay with Aspergillus flavus [1] amounted to 6.25 µg/mL (≈ 24.9 µM); against Aspergillus fumigatus [2], 6.25 µg/mL (≈ 24.9 µM); in the assay with Talaromyces marneffei [3], 12.5 µg/mL (≈ 49.8 µM); in assay [4], 12.5 µg/mL (≈ 49.8 µM); against Escherichia coli, 6.25 µg/mL (≈ 24.9 µM); in the assay on Staphylococcus aureus, 6.25 µg/mL (≈ 24.9 µM). Also, the MIC with Pseudomonas aeruginosa and with Klebsiella pneumoniae was 12.5 µg/mL (≈ 49.8 µM) throughout.

Consider `COc1ccccc1-c1nc(-c2cc(Cl)sc2Cl)cs1`, for which the MIC against Aspergillus flavus [1] stood at 100 µg/mL (≈ 292 µM); with Talaromyces marneffei [3], 12.5 µg/mL (≈ 36.5 µM); in assay [4], 12.5 µg/mL (≈ 36.5 µM); with Escherichia coli it was 6.25 µg/mL (≈ 18.3 µM); against Staphylococcus aureus, 6.25 µg/mL (≈ 18.3 µM); against Pseudomonas aeruginosa it was 12.5 µg/mL (≈ 36.5 µM). In addition, 100 µg/mL (≈ 292 µM) was the least that counted as inhibitory in the assay with Klebsiella pneumoniae (MIC). Further, in the assay with Aspergillus fumigatus [6], the MIC result was “inactive”.

On to `CC1(C)S[C@@H]2[C@H](NC(=O)[C@H](N)c3ccccc3)C(=O)N2[C@H]1C(=O)O` [AMPICILLIN], for which the MIC in the assay on Escherichia coli, in the assay with Staphylococcus aureus, against Pseudomonas aeruginosa and in the assay with Klebsiella pneumoniae was under 6.25 µg/mL in each case.

Broadly, the MIC is the smallest concentration in the dilution series that meets the test's criterion for growth inhibition.
